In ChEMBL document CHEMBL2163276, “A peptide nucleic acid-aminosugar conjugate targeting transactivation response element of HIV-1 RNA genome shows a high bioavailability in human cells and strongly inhibits tat-mediated transactivation of HIV-1 transcription” (J Med Chem, 2012):

How the values were obtained:
CCRF-CEM [1] = assay: Cellular uptake in human CEM cells at 2 uM after overnight incubation; assay type: ADME, cell-based
CCRF-CEM [2] = assay: Cellular uptake in human CEM cells up to 14 hrs by FACS analysis; assay type: ADME, cell-based
Summary of the method: (§1)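 CEM cells taken in log phase and resuspended at 0.5×10^6 cells/mL in RPMI with 2% FBS, preincubated 30 min at 37 °C. Fluorescein-labelled conjugate added at 50 nM–1 µM and incubated. Cells harvested at 30 min, 3 h and 14 h, washed in PBS and scored for FITC-positive cells by FACScan, with propidium iodide (1 µg/mL) to exclude dead cells.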

CCRF-CEM [3] = assay: Cellular uptake in human CEM cells at 0.2 uM within 30 mins by FACS analysis; assay type: ADME, cell-based; details: 0.5 h; summary of the method: as §1
CCRF-CEM [4] = assay: Cellular uptake in human CEM cells up to 14 hrs by FACS analysis at 4 degC; assay type: ADME, cell-based; summary of the method: as §1
[5] = Cytotoxicity against human CEM cells assessed as cell viability at 0.2 to 1 uM by propidium iodide-staining based flow cytometric analysis; details: CCRF-CEM cells, read-out: Activity
Summary of the method: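 CEM cells exposed to labelled conjugate at 0.2–1 µM under uptake-assay conditions. Viability scored by propidium iodide exclusion during flow cytometry.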

CCRF-CEM [6] = assay: Cellular uptake in human CEM cells at 0.3 uM within 14 hrs by FACS analysis; assay type: ADME, cell-based; summary of the method: as §1
CCRF-CEM [7] = assay: Cellular uptake in human CEM cells at 50 nM to 1 uM by FACS analysis; assay type: ADME, cell-based; details: 0.05 µM, TDE = time-dependent effect; summary of the method: as §1
CCRF-CEM [8] = assay: Cellular uptake in human CEM cells at 0.5 uM after 12 hrs by confocal microscopic analysis; assay type: ADME, cell-based
Summary of the method: (§2)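 CEM cells incubated 12 h with FITC-labelled conjugate (0.5 and 1 µM) or with 1 µM FITC-labelled naked PNA. Cells then washed, nuclei DAPI-stained, and imaged by confocal microscopy with FITC read at 488 nm.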

[9] = Cellular uptake in human Huh7.5 cells at 1 uM after 10 hrs by DAPI/WGA-Rhodamine-staining based confocal microscopic analysis in presence of chloroquine; assay type: ADME, cell-based; details: huh-7, 10 h
Summary of the method: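 Huh7.5 cells incubated with 1 µM FITC-labelled conjugate, with or without the endosome disruptor chloroquine, for 10 h. Cells then PBS-washed, fixed in 4% paraformaldehyde, stained with WGA-rhodamine (membrane glycoproteins) and DAPI (nuclei), and imaged by confocal microscopy, FITC at 488 nm.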

CCRF-CEM [10] = assay: Cellular uptake in human CEM cells at 1 uM after 12 hrs by confocal microscopic analysis; assay type: ADME, cell-based; summary of the method: as §2
CCRF-CEM [11] = assay: Cellular uptake in human CEM cells at 0.2 uM within 14 hrs by FACS analysis; assay type: ADME, cell-based; summary of the method: as §1
CCRF-CEM [12] = assay: Cellular uptake in human CEM cells up to 14 hrs by FACS analysis at 37 degC; assay type: ADME, cell-based; summary of the method: as §1

Drug uptake (CCRF-CEM [1]) [%] | Drug uptake (CCRF-CEM [2]) | Drug uptake (CCRF-CEM [3]) [%] | Drug uptake (CCRF-CEM [4]) | Drug uptake (CCRF-CEM [6]) [%] | Drug uptake (CCRF-CEM [7]) | Drug uptake (CCRF-CEM [8]) [%] | Drug uptake [9] | Drug uptake (CCRF-CEM [10]) | Drug uptake (CCRF-CEM [11]) [%] | Drug uptake (CCRF-CEM [12]) | SMILES | viability at 1 µM [5] [%]
30 |  |  |  |  |  |  |  |  |  |  | Cc1cn(CC(=O)N(CCNC(=O)CN(CCNC(=O)CN(CCNC(=O)CN(CCNC(=O)CN(CCNC(=O)CN(CCNC(=O)CN(CCNC(=O)CN(CCNC(=O)CN(CCNC(=O)CN(CCNC(=O)CN(CCNC(=O)CN(CCNC(=O)CN(CCNC(=O)CN(CCNC(=O)CN(CCNC(=O)CN(CCNC(=O)CCC(=O)NCCCCCCO[C@@H]2[C@@H](O)[C@H](N)C[C@H](N)[C@H]2O[C@H]2O[C@H](CN)[C@@H](O)[C@H](O)[C@H]2N)C(=O)Cn2cc(C)c(=O)[nH]c2=O)C(=O)Cn2ccc(N)nc2=O)C(=O)Cn2ccc(N)nc2=O)C(=O)Cn2ccc(N)nc2=O)C(=O)Cn2cnc3c(N)ncnc32)C(=O)Cn2cnc3c(=O)[nH]c(N)nc32)C(=O)Cn2cnc3c(=O)[nH]c(N)nc32)C(=O)Cn2ccc(N)nc2=O)C(=O)Cn2cc(C)c(=O)[nH]c2=O)C(=O)Cn2ccc(N)nc2=O)C(=O)Cn2cnc3c(N)ncnc32)C(=O)Cn2cnc3c(=O)[nH]c(N)nc32)C(=O)Cn2cnc3c(N)ncnc32)C(=O)Cn2cc(C)c(=O)[nH]c2=O)C(=O)Cn2ccc(N)nc2=O)CC(N)=O)c(=O)[nH]c1=O | 
 | Dose-dependent effect | 10 | Active | 100 | tde | 90 | Active | 99% | 85 | Active | CO[C@H]1O[C@H](CN)[C@@H](OCCCCCC(=O)NCCN(CC(=O)NCCN(CC(=O)NCCN(CC(=O)NCCN(CC(=O)NCCN(CC(=O)NCCN(CC(=O)NCCN(CC(=O)NCCN(CC(=O)NCCN(CC(=O)NCCN(CC(=O)NCCN(CC(=O)NCCN(CC(=O)NCCN(CC(=O)NCCN(CC(=O)NCCN(CC(=O)NCCN(CC(=O)N[C@@H](CCCCNC(=S)Nc2ccc(-c3c4ccc(=O)cc-4oc4cc(O)ccc34)c(C(=O)O)c2)C(N)=O)C(=O)Cn2cc(C)c(=O)[nH]c2=O)C(=O)Cn2ccc(N)nc2=O)C(=O)Cn2cc(C)c(=O)[nH]c2=O)C(=O)Cn2cnc3c(N)ncnc32)C(=O)Cn2cnc3c(=O)[nH]c(N)nc32)C(=O)Cn2cnc3c(N)ncnc32)C(=O)Cn2ccc(N)nc2=O)C(=O)Cn2cc(C)c(=O)[nH]c2=O)C(=O)Cn2ccc(N)nc2=O)C(=O)Cn2cnc3c(=O)[nH]c(N)nc32)C(=O)Cn2cnc3c(=O)[nH]c(N)nc32)C(=O)Cn2cnc3c(N)ncnc32)C(=O)Cn2ccc(N)nc2=O)C(=O)Cn2ccc(N)nc2=O)C(=O)Cn2ccc(N)nc2=O)C(=O)Cn2cc(C)c(=O)[nH]c2=O)[C@H](O)[C@H]1N | > 95
 |  |  |  |  |  |  |  | Not Active |  |  | Cc1cn(CC(=O)N(CCN)CC(=O)NCCN(CC(=O)NCCN(CC(=O)NCCN(CC(=O)NCCN(CC(=O)NCCN(CC(=O)NCCN(CC(=O)NCCN(CC(=O)NCCN(CC(=O)NCCN(CC(=O)NCCN(CC(=O)NCCN(CC(=O)NCCN(CC(=O)NCCN(CC(=O)NCCN(CC(=O)NCCN(CC(=O)N[C@@H](CCCCNC(=S)Nc2ccc(-c3c4ccc(=O)cc-4oc4cc(O)ccc34)c(C(=O)O)c2)C(N)=O)C(=O)Cn2cc(C)c(=O)[nH]c2=O)C(=O)Cn2ccc(N)nc2=O)C(=O)Cn2cc(C)c(=O)[nH]c2=O)C(=O)Cn2cnc3c(N)ncnc32)C(=O)Cn2cnc3c(=O)[nH]c(N)nc32)C(=O)Cn2cnc3c(N)ncnc32)C(=O)Cn2ccc(N)nc2=O)C(=O)Cn2cc(C)c(=O)[nH]c2=O)C(=O)Cn2ccc(N)nc2=O)C(=O)Cn2cnc3c(=O)[nH]c(N)nc32)C(=O)Cn2cnc3c(=O)[nH]c(N)nc32)C(=O)Cn2cnc3c(N)ncnc32)C(=O)Cn2ccc(N)nc2=O)C(=O)Cn2ccc(N)nc2=O)C(=O)Cn2ccc(N)nc2=O)c(=O)[nH]c1=O | 
